In ChEMBL document CHEMBL1126975 (J Med Chem, 1993):

Columns and labels:
[1] = target: T1, Amine oxidase [flavin-containing] B (Rattus norvegicus, UniProt P19643); assay: In vitro inhibitory activity on rat brain MAO-B.
T1 sequence (P19643 whole entry): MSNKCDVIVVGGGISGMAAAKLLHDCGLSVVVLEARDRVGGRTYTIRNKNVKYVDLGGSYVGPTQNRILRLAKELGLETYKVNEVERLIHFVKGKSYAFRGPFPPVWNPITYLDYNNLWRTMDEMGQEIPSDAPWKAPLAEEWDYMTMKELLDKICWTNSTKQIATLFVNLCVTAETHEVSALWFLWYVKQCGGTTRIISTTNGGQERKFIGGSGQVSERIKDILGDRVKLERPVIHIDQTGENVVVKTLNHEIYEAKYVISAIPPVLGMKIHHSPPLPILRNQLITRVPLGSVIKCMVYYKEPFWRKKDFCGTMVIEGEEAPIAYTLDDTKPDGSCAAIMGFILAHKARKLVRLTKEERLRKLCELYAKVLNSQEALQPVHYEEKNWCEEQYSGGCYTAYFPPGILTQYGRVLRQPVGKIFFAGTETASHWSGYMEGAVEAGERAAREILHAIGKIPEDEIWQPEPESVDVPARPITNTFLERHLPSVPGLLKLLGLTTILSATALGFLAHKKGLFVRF
How it was run: (§1)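 Radiochemical assay at 37 °C, pH 7.4: MAO A with 10 μM [14C]5-HT, MAO B with 5 μM [14C]PEA. Drug preincubated 20 min with enzyme. Three experiments in duplicate.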

[2] = target: T2, Amine oxidase [flavin-containing] A (Rattus norvegicus, UniProt P21396); assay: In vitro inhibitory activity on rat brain by monoamine oxidase A (MAO-A); how it was run: as §1
T2 sequence (P21396 whole entry): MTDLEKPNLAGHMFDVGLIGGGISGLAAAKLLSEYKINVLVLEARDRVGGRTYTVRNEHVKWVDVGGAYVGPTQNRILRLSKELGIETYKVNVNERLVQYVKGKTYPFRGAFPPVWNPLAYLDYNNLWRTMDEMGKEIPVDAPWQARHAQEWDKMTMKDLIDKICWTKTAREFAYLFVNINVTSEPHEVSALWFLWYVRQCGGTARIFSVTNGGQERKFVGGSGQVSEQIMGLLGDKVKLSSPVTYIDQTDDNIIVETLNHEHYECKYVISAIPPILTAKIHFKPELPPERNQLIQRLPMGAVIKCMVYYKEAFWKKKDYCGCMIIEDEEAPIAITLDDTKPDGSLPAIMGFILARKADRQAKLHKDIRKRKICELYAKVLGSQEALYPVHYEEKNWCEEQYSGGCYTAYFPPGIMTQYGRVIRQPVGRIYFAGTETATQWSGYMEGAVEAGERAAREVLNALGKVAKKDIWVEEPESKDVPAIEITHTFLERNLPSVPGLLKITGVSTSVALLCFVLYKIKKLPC

[3] = target: T1, Amine oxidase [flavin-containing] B; assay: Ex-Vivo Time course of evaluation for the percentage inhibition of MAO-B for 48 hr at single dose 5 mg/kg through oral gavage; type: organism-based; parameters: dose 5 mg/kg, route oral
How it was run: (§2)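 Fasted male Sprague-Dawley rats (150 g) dosed orally by gavage, drug suspended in Tween 80 plus 0.5% methylcellulose; vehicle controls. The 100 mg/kg arm was dosed daily for 9 days. Four rats per time point; brains frozen and homogenized in 0.1 M phosphate pH 7.4. Assayed at 37 °C with 8 μM [14C]PEA for 1 min; toluene/ethyl acetate extraction. Percent inhibition vs control, mean ± SEM.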

[4] = target: T1, Amine oxidase [flavin-containing] B; assay: Ex-Vivo Time course of evaluation for the percentage inhibition of MAO-B for 1 hr at single dose 5 mg/kg through oral gavage (p<0.01); type: organism-based; parameters: dose 5 mg/kg, route oral; how it was run: as §2
[5] = target: T1, Amine oxidase [flavin-containing] B; assay: Ex-Vivo Time course of evaluation for the percentage inhibition of MAO-B for 0.5 hr at single dose 5 mg/kg through oral gavage; type: organism-based; parameters: dose 5 mg/kg, route oral; how it was run: as §2
[6] = target: T1, Amine oxidase [flavin-containing] B; assay: Ex-Vivo Time course of evaluation for the percentage inhibition of MAO-B for 4 hr at single dose 5 mg/kg through oral gavage; type: organism-based; parameters: dose 5 mg/kg, route oral; how it was run: as §2
[7] = target: T1, Amine oxidase [flavin-containing] B; assay: Ex-Vivo percentage inhibition of MAO-B after 24 hr single 5 mg/kg dose by oral gavage; type: organism-based; parameters: dose 5 mg/kg, route oral
How it was run: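 Ex vivo oral gavage in fasted male Sprague-Dawley rats (Tween 80 / 0.5% methylcellulose), four rats per group. Brain homogenate taken 24 h after dosing. MAO B assayed with 8 μM [14C]PEA, 1 min at 37 °C; percent inhibition vs vehicle control.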

[8] = target: T2, Amine oxidase [flavin-containing] A; assay: In Vitro evaluation for the inhibitory activity on rat brain by MAO-A at 100 uM
How it was run: (§3)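 Male Sprague-Dawley rat brain crude mitochondrial fraction, 0.195 mg protein/mL. Radiochemical assay at 37 °C, pH 7.4: MAO A with 10 μM [14C]5-HT, MAO B with 5 μM [14C]PEA. Drug preincubated 20 min with enzyme. […] Three experiments in duplicate.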

[9] = target: T1, Amine oxidase [flavin-containing] B; assay: Ex-Vivo Time course of evaluation for the percentage inhibition of MAO-B for 1 hr at single dose 5 mg/kg through oral gavage; type: organism-based; parameters: dose 5 mg/kg, route oral; how it was run: as §2
[10] = target: T1, Amine oxidase [flavin-containing] B; assay: Ex-Vivo Time course of evaluation for the percentage inhibition of MAO-B for 1 hr at single dose 5 mg/kg through oral gavage (p<0.001); type: organism-based; parameters: dose 5 mg/kg, route oral; how it was run: as §2
[11] = target: T1, Amine oxidase [flavin-containing] B; assay: Ex-Vivo Time course of evaluation for the percentage inhibition of MAO-B for 4 hr at single dose 5 mg/kg through oral gavage [p<0.05 (Bonferroni''s test)]; type: organism-based; parameters: dose 5 mg/kg, route oral; how it was run: as §2
[12] = target: T1, Amine oxidase [flavin-containing] B; assay: Compound was evaluated for the time-dependence inhibition of MAO-B at 0 minute pre-incubation periods
How it was run: (§4)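 Male Sprague-Dawley rat brain crude mitochondrial fraction, MAO B. Drug preincubated with enzyme at 37 °C for 0, 20, 30 or 60 min, then radiochemical assay with 5 μM [14C]PEA at pH 7.4. IC50 read graphically from 9–12 concentrations; three experiments in duplicate.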

[13] = target: T1, Amine oxidase [flavin-containing] B; assay: Compound was evaluated for the time-dependence inhibition of MAO-B at 20 minutes pre-incubation periods; how it was run: as §4
[14] = target: T2, Amine oxidase [flavin-containing] A; assay: Compound was evaluated for the time-dependence inhibition of MAO-A at 60 minutes of preincubated period. values are same with or without pre-incubation
[15] = target: T1, Amine oxidase [flavin-containing] B; assay: Compound was evaluated for the time-dependence inhibition of MAO-B at 30 minutes pre-incubation periods; how it was run: as §4
[16] = target: T1, Amine oxidase [flavin-containing] B; assay: Compound was evaluated for the time-dependence inhibition of MAO-B at 60 minutes preincubation periods; how it was run: as §4
[17] = Selectivity for B form was estimated by the ratio of IC50 (MAO A) at 60 min to that of (MAO B)
[18] = target: T2, Amine oxidase [flavin-containing] A; assay: In Vitro evaluation for the inhibitory activity on rat brain by MAO-A at 100 uM; No Inhibition; how it was run: as §3

Compound N#CCCN1N=C(c2ccc(OCc3ccc(Cl)cc3)cc2)OCC1=O has an IC50 [1] of 100 nM and an IC50 [2] of 3400 nM.
Work on COc1cccc(COc2ccc(C3=NN(CCC#N)C(=O)CO3)cc2)c1 yielded an IC50 [1] of 68 nM and an IC50 [2] of 32000 nM.
COc1cccc(COc2ccc(-c3nn(CCC#N)c(=O)o3)cc2)c1 gave an inhibition at 5 mg/kg [3] of -7%, an IC50 [1] of 29 nM and an IC50 [2] of 19000 nM. The inhibition at 5 mg/kg [4] was 19%, the inhibition at 5 mg/kg [5] was 12% and the inhibition at 5 mg/kg [6] was 6%. For the same compound, the inhibition at 5 mg/kg [7] was -3%.
In the case of N#CCCn1nc(-c2ccc(OCc3ccc([N+](=O)[O-])cc3)cc2)oc1=O, the IC50 [1] is reported as 5500 nM and the IC50 [2] is reported as 11000 nM.
With Cc1ccc(COc2ccc(-c3nn(CCC#N)c(=S)o3)cc2)cc1 the IC50 [1] was 400 nM and the IC50 [2] was 10000 nM.
Work on COc1ccc(COc2ccc(C3=NN(CCC#N)C(=O)CO3)cc2)cc1 yielded an IC50 [1] of 88 nM and an IC50 [2] of 45000 nM.
Compound N#CCCn1nc(-c2ccc(OCc3ccc([N+](=O)[O-])cc3)cc2)oc1=S has an IC50 [1] of 4300 nM and an IC50 [2] of 2600 nM.
In the case of CC(C#N)Cn1nc(-c2ccc(OCc3ccccc3)cc2)oc1=O (stereo not drawn), the IC50 [1] is reported as 2400 nM and the inhibition at 100 µM [8] is reported as 13%.
In the case of Cc1ccc(COc2ccc(C3=NN(CCC#N)C(=O)CO3)cc2)cc1, the IC50 [1] is reported as 320 nM and the IC50 [2] is reported as 250000 nM.
Work on Cc1cccc(COc2ccc(-c3nn(CCC#N)c(=O)o3)cc2)c1 yielded an inhibition at 5 mg/kg [3] of -3%, an IC50 [1] of 8 nM and an inhibition at 5 mg/kg [9] of 16%. For the same compound, the IC50 [2] was 20000 nM, the inhibition at 5 mg/kg [5] was 6% and the inhibition at 5 mg/kg [6] was 15%. For the same compound, the inhibition at 5 mg/kg [7] was -3%.
In the case of Cc1ccc(COc2ccc(-c3nn(CCC#N)c(=O)o3)cc2)cc1, the inhibition at 5 mg/kg [3] is reported as 1%, the IC50 [1] is reported as 15 nM and the inhibition at 5 mg/kg [10] is reported as 22%. It also gave an IC50 [2] of 25000 nM, an inhibition at 5 mg/kg [11] of 14% and an inhibition at 5 mg/kg [5] of 9%. For the same compound, the inhibition at 5 mg/kg [7] was -3%.
Compound N#CCCn1nc(-c2ccc(OCc3ccccc3)cc2)sc1=S has an inhibition at 5 mg/kg [3] of 10%, an IC50 [1] of 16 nM and an inhibition at 5 mg/kg [9] of 18%. It also gave an IC50 [2] of 160000 nM, an inhibition at 5 mg/kg [5] of 27% and an inhibition at 5 mg/kg [6] of 8%. For the same compound, the inhibition at 5 mg/kg [7] was 8%.
N#CCCn1nc(-c2ccc(OCc3ccc(Cl)cc3)cc2)oc1=S gave an IC50 [1] of 690 nM and an IC50 [2] of 2700 nM.
With COc1cccc(COc2ccc(-c3nn(CCC#N)c(=S)o3)cc2)c1 the IC50 [1] was 100 nM and the IC50 [2] was 8100 nM.
Compound N#CCCn1nc(-c2ccc(OCc3ccccc3)cc2)oc1=S has an inhibition at 5 mg/kg [3] of 8%, an IC50 [1] of 4.4 nM and an IC50 [12] of 47 nM. It also gave an inhibition at 5 mg/kg [9] of 84%, an IC50 [2] of 12000 nM and an IC50 [13] of 6.6 nM. It also gave an IC50 [14] of 12000 nM, an IC50 [15] of 4.7 nM and an IC50 [16] of 3.7 nM. The inhibition at 5 mg/kg [5] was 68%, the inhibition at 5 mg/kg [6] was 74% and the Selectivity [17] was 3200. For the same compound, the inhibition at 5 mg/kg [7] was 21%.
In the case of N#CCCCCn1nc(-c2ccc(OCc3ccccc3)cc2)oc1=O, the IC50 [18] is reported as “Not Active” and the IC50 [1] is reported as 490 nM.
